# Experimental data published in ChEMBL document CHEMBL2396583, “Synthesis and anticancer activity of aminodihydroquinoline analogs: identification of novel proapoptotic agents” (Bioorg Med Chem Lett, 2013).
# Calls of active or inactive are those of the source. The rule behind the calls is not given here.
# What was measured:
# [1] = tested on: MDA-MB-231; experiment: Cytotoxicity against human MDA-MB-231 cells assessed as viable cells at 5 uM after 72 hrs by MTT assay in absence of serum relative to control; type: functional; settings: MDA-MB-231, 72 h, read-out: Activity
# Outline: (§1)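 MDA-MB-231 cells were seeded at 5000 per well in serum-containing medium and dosed the next day, with or without serum, at the stated concentrations (1 and 5 µM in the serum-free figure). After 72 h, MTT was added, formazan was dissolved in DMSO and absorbance read at 595 nm. Six wells per condition; viability expressed as % of DMSO control.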
# [2] = tested on: MDA-MB-231; experiment: Cytotoxicity against human MDA-MB-231 cells assessed as viable cells at 1 uM after 72 hrs by MTT assay in absence of serum relative to control; type: functional; settings: MDA-MB-231, 72 h, read-out: Activity; outline: as §1
# [3] = tested on: MDA-MB-231; experiment: Cytotoxicity against human MDA-MB-231 cells assessed as cell viability after 72 hrs by MTT assay in absence of serum; type: functional, cell-based; settings: MDA-MB-231, 72 h; outline: as §1
# [4] = tested on: MDA-MB-231; experiment: Cell cycle arrest in human MDA-MB-231 cells assessed as accumulation at G2/M phase at 5 uM after 72 hrs by propidium iodide staining-based flow cytometric analysis in absence of serum (reference value: 6.53%); type: functional
# [5] = tested on: MDA-MB-231; experiment: Cell cycle arrest in human MDA-MB-231 cells assessed as accumulation at S phase at 5 uM after 72 hrs by propidium iodide staining-based flow cytometric analysis in absence of serum (reference value: 6.19%); type: functional
# [6] = tested on: MDA-MB-231; experiment: Cell cycle arrest in human MDA-MB-231 cells assessed as accumulation at G0/G1 phase at 5 uM after 72 hrs by propidium iodide staining-based flow cytometric analysis in absence of serum (reference value: 84.87%); type: functional
# [7] = tested on: MDA-MB-231; experiment: Cell cycle arrest in human MDA-MB-231 cells assessed as accumulation at subG1 phase at 5 uM after 72 hrs by propidium iodide staining-based flow cytometric analysis in absence of serum (reference value: 2.15%); type: functional
# [8] = tested on: MDA-MB-231; experiment: Cell cycle arrest in human MDA-MB-231 cells assessed as accumulation at G2/M phase at 5 uM after 72 hrs by propidium iodide staining-based flow cytometric analysis in presence of serum (reference value: 15.82%); type: functional
# [9] = tested on: MDA-MB-231; experiment: Cell cycle arrest in human MDA-MB-231 cells assessed as accumulation at S phase at 5 uM after 72 hrs by propidium iodide staining-based flow cytometric analysis in presence of serum (reference value: 14.49%); type: functional
# [10] = tested on: MDA-MB-231; experiment: Cell cycle arrest in human MDA-MB-231 cells assessed as accumulation at G0/G1 phase at 5 uM after 72 hrs by propidium iodide staining-based flow cytometric analysis in presence of serum (reference value: 67.16%); type: functional
# [11] = tested on: MDA-MB-231; experiment: Cell cycle arrest in human MDA-MB-231 cells assessed as accumulation at subG1 phase at 5 uM after 72 hrs by propidium iodide staining-based flow cytometric analysis in presence of serum (reference value: 1.99%); type: functional
# [12] = tested on: MDA-MB-231; experiment: Cytotoxicity against human MDA-MB-231 cells assessed as decrease in cell viability at 1 to 5 uM after 72 hrs by MTT assay in presence of serum; type: functional, cell-based; outline: as §1
smiles,measurement,setting,value
NC1=Nc2ccccc2C(c2ccccc2)C1 (stereo not given),viability at 5 µM,[1],86.3%
same,viability at 1 µM,[2],86.6%
CCCNC1=Nc2ccc(Cl)cc2C(C)(C)C1,viability at 5 µM,[1],82.4%
same,viability at 1 µM,[2],90.7%
CNC1=Nc2ccc(Cl)cc2C(C)(C)C1,viability at 5 µM,[1],92.3%
same,viability at 1 µM,[2],91.9%
CN(C)CCNC1=Nc2ccc(Cl)cc2C(C)(C)C1,IC50,[3],7 µM
same,viability at 5 µM,[1],50.8%
same,viability at 1 µM,[2],66.9%
CN(C)CCCNC1=Nc2cc(Cl)ccc2C(C)(C)C1,IC50,[3],4 µM
same,viability at 5 µM,[1],46.3%
same,viability at 1 µM,[2],68.4%
CC1(C)CC(NCCCCO)=Nc2ccc(Cl)cc21,viability at 5 µM,[1],84.8%
same,viability at 1 µM,[2],87.6%
CC1(C)CC(N)=Nc2ccc(Cl)cc21,viability at 5 µM,[1],81%
same,viability at 1 µM,[2],80.5%
CC1(C)CC(NCCCO)=Nc2ccc(Cl)cc21,viability at 5 µM,[1],84.2%
same,viability at 1 µM,[2],84.5%
CCNC1=Nc2ccc(Cl)cc2C(C)(C)C1,viability at 5 µM,[1],85.1%
same,viability at 1 µM,[2],89.7%
CC1(C)CC(=S)Nc2ccc(Cl)cc21,viability at 5 µM,[1],94.3%
same,viability at 1 µM,[2],85.7%
CCN(CC)CCCNC1=Nc2ccc(Cl)cc2C(C)(C)C1,Activity,[4],4.27%
same,Activity,[5],4.48%
same,Activity,[6],86.24%
same,Activity,[7],4.77%
same,Activity,[8],20.48%
same,Activity,[9],15.44%
same,Activity,[10],61.75%
same,Activity,[11],1.64%
same,Activity,[12],Active
same,IC50,[3],2 µM
same,viability at 5 µM,[1],36.1%
same,viability at 1 µM,[2],53.3%
CC1(C)CC(NCCCN2CCOCC2)=Nc2ccc(Cl)cc21,viability at 5 µM,[1],70.3%
same,viability at 1 µM,[2],91.4%
CC1(C)CC(NCc2ccccc2)=Nc2ccc(Cl)cc21,viability at 5 µM,[1],68.1%
same,viability at 1 µM,[2],88.8%
CN(C)CCCNC1=Nc2cccc(Cl)c2C(C)(C)C1,IC50,[3],4.8 µM
same,viability at 5 µM,[1],43.9%
same,viability at 1 µM,[2],60.5%
CN(C)CCCNC1=Nc2ccc(Cl)cc2C(C)(C)C1,Activity,[4],4.73%
same,Activity,[5],5.61%
same,Activity,[6],81.6%
same,Activity,[7],7.63%
same,Activity,[8],19.22%
same,Activity,[9],14.76%
same,Activity,[10],64.06%
same,Activity,[11],1.53%
same,Activity,[12],Active
same,IC50,[3],2.1 µM
same,viability at 5 µM,[1],38%
same,viability at 1 µM,[2],54.1%
CC1(C)CC(=O)Nc2ccc(Cl)cc21,viability at 5 µM,[1],81.7%
same,viability at 1 µM,[2],82.3%
